Key:
PC-12 [1] = test: Inhibition of H2O2-induced ROS generation in rat PC12 cells assessed as intracellular ROS level at 1 uM preincubated for 6 hrs followed by H2O2 addition measured after 18 hrs by DCFH-DA staining based fluorimetric method relative to control; type: functional; design: scale not given: the % may be the effect or the level left
In short: (§1)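 PC12 cells at 1×10^4/well in RPMI with 10% FBS and penicillin/streptomycin, 24 h at 37 °C, 5% CO2. Test samples (1, 5, 10, 50 µM; ≤0.5% DMSO) for 6 h, PBS wash, then H2O2 150 µM for 18 h. Loaded with 10 µM DCFH-DA for 30 min at 37 °C in the dark, washed twice. DCF fluorescence read at ex 485/em 528 nm as % of untreated control. Three independent experiments, mean ± SEM.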

PC-12 [2] = test: Inhibition of H2O2-induced ROS generation in rat PC12 cells assessed as intracellular ROS level at 5 uM preincubated for 6 hrs followed by H2O2 addition measured after 18 hrs by DCFH-DA staining based fluorimetric method relative to control; type: functional; design: scale not given: the % may be the effect or the level left; in short: as §1
PC-12 [3] = test: Inhibition of H2O2-induced ROS generation in rat PC12 cells assessed as intracellular ROS level at 10 uM preincubated for 6 hrs followed by H2O2 addition measured after 18 hrs by DCFH-DA staining based fluorimetric method relative to control; type: functional; design: scale not given: the % may be the effect or the level left; in short: as §1
PC-12 [4] = test: Inhibition of H2O2-induced ROS generation in rat PC12 cells assessed as intracellular ROS level at 50 uM preincubated for 6 hrs followed by H2O2 addition measured after 18 hrs by DCFH-DA staining based fluorimetric method relative to control; type: functional; design: scale not given: the % may be the effect or the level left; in short: as §1
[5] = target: Amyloid-beta precursor protein (Homo sapiens) (UniProt P05067); test: Inhibition of amyloid beta (1 to 42) (unknown origin) self-induced aggregation at 100 uM incubated for 48 hrs by thioflavin-T fluorescence assay relative to control
Chain of Amyloid-beta precursor protein (Homo sapiens) (P05067 whole entry): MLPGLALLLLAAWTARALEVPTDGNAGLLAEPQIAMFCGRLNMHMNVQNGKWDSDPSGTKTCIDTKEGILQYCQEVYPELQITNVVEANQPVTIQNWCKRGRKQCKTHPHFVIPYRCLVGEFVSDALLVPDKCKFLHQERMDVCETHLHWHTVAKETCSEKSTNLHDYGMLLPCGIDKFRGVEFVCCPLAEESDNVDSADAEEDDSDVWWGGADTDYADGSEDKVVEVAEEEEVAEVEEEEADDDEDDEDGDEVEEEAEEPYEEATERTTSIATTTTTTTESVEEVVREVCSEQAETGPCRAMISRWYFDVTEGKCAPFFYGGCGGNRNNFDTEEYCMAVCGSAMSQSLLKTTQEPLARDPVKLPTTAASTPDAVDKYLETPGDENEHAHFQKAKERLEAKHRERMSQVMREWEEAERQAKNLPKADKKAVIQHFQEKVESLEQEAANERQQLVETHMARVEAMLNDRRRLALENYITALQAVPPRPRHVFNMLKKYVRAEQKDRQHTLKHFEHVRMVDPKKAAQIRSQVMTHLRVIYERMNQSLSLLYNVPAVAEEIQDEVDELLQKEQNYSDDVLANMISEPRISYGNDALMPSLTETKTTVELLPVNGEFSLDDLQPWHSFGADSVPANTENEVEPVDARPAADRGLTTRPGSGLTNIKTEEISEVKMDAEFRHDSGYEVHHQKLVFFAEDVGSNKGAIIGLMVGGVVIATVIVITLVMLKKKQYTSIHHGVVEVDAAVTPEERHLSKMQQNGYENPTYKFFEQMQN

PC-12 [6] = test: Cytotoxicity against rat PC12 cells assessed as effect on cell viability at 1 to 50 uM by MTT assay; type: cell-based; conditions: pc-12, 50 µM
PC-12 [7] = test: Neuroprotection against H2O2-induced cell death in rat PC12 cells assessed as cell viability at 5 uM preincubated for 3 hrs followed by H2O2 stimulation measured after 2 hrs by MTT assay (reference value: 25.2 to 41.8%); type: functional; conditions: read-out: Activity
[8] = Inhibition of soybean 15-LOX assessed as reduction in conversion of linoleic acid to 13-hydroperoxylinoleic acid by spectrophotometric method; design: species or system Glycine max
In short: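 Soybean lipoxygenase type 1-B (final 167 U/mL) with compound (DMSO stock diluted in 0.1 M phosphate buffer pH 8) and linoleic acid (134 mM in ethanol) at room temperature. Formation of 13-hydroperoxylinoleic acid followed spectrophotometrically at 234 nm.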

PC-12 [9] = test: Inhibition of H2O2-induced ROS generation in rat PC12 cells preincubated for 6 hrs followed by H2O2 addition measured after 18 hrs by DCFH-DA staining based fluorimetric method; type: functional, cell-based; in short: as §1
Acetylcholinesterase = Acetylcholinesterase (Electrophorus electricus, UniProt O42275); test: Inhibition of electric eel AChE using acetylthiocholine iodide as substrate pretreated for 5 mins followed by substrate addition by Ellman's method
Chain of Acetylcholinesterase (O42275 whole entry): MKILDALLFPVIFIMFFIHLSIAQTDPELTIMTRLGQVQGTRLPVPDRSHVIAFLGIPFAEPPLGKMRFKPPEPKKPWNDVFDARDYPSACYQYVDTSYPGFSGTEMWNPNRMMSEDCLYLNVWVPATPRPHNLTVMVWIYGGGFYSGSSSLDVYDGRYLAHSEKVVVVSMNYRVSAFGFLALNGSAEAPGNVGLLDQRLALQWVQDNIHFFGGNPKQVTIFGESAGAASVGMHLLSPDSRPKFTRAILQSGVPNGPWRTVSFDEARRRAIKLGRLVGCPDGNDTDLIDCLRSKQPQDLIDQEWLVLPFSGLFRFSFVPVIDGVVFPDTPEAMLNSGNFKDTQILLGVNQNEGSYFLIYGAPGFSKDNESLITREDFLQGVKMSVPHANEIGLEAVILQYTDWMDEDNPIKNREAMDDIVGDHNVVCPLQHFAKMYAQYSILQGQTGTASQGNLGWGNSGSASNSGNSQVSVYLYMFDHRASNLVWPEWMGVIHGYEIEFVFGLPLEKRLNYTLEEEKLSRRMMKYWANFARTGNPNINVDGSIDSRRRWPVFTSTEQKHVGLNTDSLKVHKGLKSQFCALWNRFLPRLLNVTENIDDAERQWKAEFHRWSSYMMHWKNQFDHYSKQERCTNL

Cholinesterase = Cholinesterase (Equus caballus, UniProt P81908); test: Inhibition of equine serum BuChE using butyrylthiocholine iodide as substrate pretreated for 5 mins followed by substrate addition by Ellman's method
Chain of Cholinesterase (P81908 whole entry): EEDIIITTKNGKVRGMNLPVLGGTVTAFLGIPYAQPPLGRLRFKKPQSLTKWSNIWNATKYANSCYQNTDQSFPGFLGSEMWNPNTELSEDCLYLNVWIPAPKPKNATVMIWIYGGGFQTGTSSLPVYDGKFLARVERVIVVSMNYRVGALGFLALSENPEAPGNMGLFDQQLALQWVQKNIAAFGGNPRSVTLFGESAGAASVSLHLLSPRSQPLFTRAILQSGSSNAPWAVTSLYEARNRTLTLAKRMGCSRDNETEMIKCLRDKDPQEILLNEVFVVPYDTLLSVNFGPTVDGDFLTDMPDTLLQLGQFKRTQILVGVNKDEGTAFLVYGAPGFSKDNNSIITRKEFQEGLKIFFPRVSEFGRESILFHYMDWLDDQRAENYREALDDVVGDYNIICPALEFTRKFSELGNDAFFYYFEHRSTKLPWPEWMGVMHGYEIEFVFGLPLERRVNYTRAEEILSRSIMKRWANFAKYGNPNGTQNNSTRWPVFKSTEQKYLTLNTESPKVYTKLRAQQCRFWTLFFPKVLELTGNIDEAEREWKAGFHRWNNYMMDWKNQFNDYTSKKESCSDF
In short: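 Ellman assay with horse serum BuChE (5 IU/mL) in 0.1 M phosphate buffer pH 8.0 with DTNB. Compound was preincubated with enzyme 5 min, then butyrylthiocholine iodide was added. Absorbance read at 412 nm. IC50 from a log concentration vs % inhibition curve; triplicate runs.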

SH-SY5Y [10] = test: Inhibition of amyloid beta (1 to 42) (unknown origin)-induced cell death in human SH-SY5Y cells assessed as cell viability at 50 uM preincubated for 3 hrs followed by amyloid beta (1 to 42) addition measured after 24 hrs by MTT assay relative to control; type: functional; conditions: read-out: Activity
In short: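 SH-SY5Y cells grown in DMEM with 10% FBS, 1% L-glutamine and antibiotics, seeded at 5×10^3/well. Pretreated 3 h with compound (10 or 50 µM), then Aβ1-42 10 µM added for 24 h. MTT, formazan dissolved in DMSO, A570. Viability as blank-corrected % of untreated control; three independent experiments, mean ± SEM.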

PC-12 [11] = test: Neuroprotection against H2O2-induced cell death in rat PC12 cells assessed as cell viability at 20 uM preincubated for 3 hrs followed by H2O2 stimulation measured after 2 hrs by MTT assay (reference value: 25.2 to 41.8%); type: functional; conditions: read-out: Activity
PC-12 [12] = test: Neuroprotection against H2O2-induced cell death in rat PC12 cells assessed as cell viability at 50 uM preincubated for 3 hrs followed by H2O2 stimulation measured after 2 hrs by MTT assay (reference value: 25.2 to 41.8%); type: functional; conditions: read-out: Activity
PC-12 [13] = test: Neuroprotection against H2O2-induced cell death in rat PC12 cells assessed as cell viability at 10 uM preincubated for 3 hrs followed by H2O2 stimulation measured after 2 hrs by MTT assay (reference value: 25.2 to 41.8%); type: functional; conditions: read-out: Activity
SH-SY5Y [14] = test: Neuroprotection against H2O2-induced cell death in human SH-SY5Y cells assessed as cell viability at 50 uM preincubated for 3 hrs followed by H2O2 addition measured after 24 hrs by MTT assay relative to control; type: functional; conditions: read-out: Activity
In short: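 SH-SY5Y cells grown in DMEM with 10% FBS, 1% L-glutamine and antibiotics, 5×10^3/well. Compound (10 or 50 µM) for 3 h before 250 µM H2O2, then 24 h incubation. MTT read at 570 nm after DMSO solubilization. Viability as blank-corrected % of untreated control; three independent experiments, mean ± SEM.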

PC-12 [15] = test: Neuroprotection against H2O2-induced cell death in rat PC12 cells assessed as cell viability at 1 uM preincubated for 3 hrs followed by H2O2 stimulation measured after 2 hrs by MTT assay (reference value: 25.2 to 41.8%); type: functional; conditions: read-out: Activity
PC-12 [16] = test: Neuroprotection against H2O2-induced cell death in rat PC12 cells assessed as increase in cell viability preincubated for 3 hrs followed by H2O2 stimulation measured after 2 hrs by MTT assay; type: functional, cell-based
PC-12 [17] = test: Neuroprotection against H2O2-induced cell death in rat PC12 cells assessed as cell viability at 0.1 uM preincubated for 3 hrs followed by H2O2 stimulation measured after 2 hrs by MTT assay (reference value: 25.2 to 41.8%); type: functional; conditions: read-out: Activity
SH-SY5Y [18] = test: Neuroprotection against H2O2-induced cell death in human SH-SY5Y cells assessed as cell viability at 100 uM preincubated for 3 hrs followed by H2O2 addition measured after 24 hrs by MTT assay relative to control; conditions: read-out: Activity
SH-SY5Y [19] = test: Inhibition of amyloid beta (1 to 42) (unknown origin)-induced cell death in human SH-SY5Y cells assessed as cell viability at 100 uM preincubated for 3 hrs followed by amyloid beta (1 to 42) addition measured after 24 hrs by MTT assay relative to control; conditions: read-out: Activity

| SMILES | viability at 5 µM (PC-12 [7]) [%] | IC50 [8] [µM] | IC50 (Acetylcholinesterase) [µM] | IC50 (Cholinesterase) [µM] | viability at 20 µM (PC-12 [11]) [%] | viability at 50 µM (PC-12 [12]) [%] | viability at 10 µM (PC-12 [13]) [%] | viability at 1 µM (PC-12 [15]) [%] | Activity (PC-12 [16]) | viability at 0.1 µM (PC-12 [17]) [%] | further results |
| --- | --- | --- | --- | --- | --- | --- | --- | --- | --- | --- | --- |
| O=C(O)CCCCC1CCSS1 (stereo not drawn) [LIPOIC ACID, ALPHA] | – | – | – | – | – | – | – | – | – | – | Activity (PC-12 [1]): 138.77%; Activity (PC-12 [2]): 110.65%; Activity (PC-12 [3]): 105.72%; Activity (PC-12 [4]): 55.9% |
| CO[C@H]1/C=C/O[C@@]2(C)Oc3c(C)c(O)c4c(O)c(c(/C=N/N5CCN(C)CC5)c(O)c4c3C2=O)NC(=O)/C(C)=C\C=C\[C@H](C)[C@H](O)[C@@H](C)[C@@H](O)[C@@H](C)[C@H](OC(C)=O)[C@@H]1C | – | – | – | – | – | – | – | – | – | – | inhibition [5]: 27.5% |
| Cc1cc(=O)oc2cc(OCCCn3cc(CNC(=O)CCCCC4CCSS4)nn3)ccc12 (stereo unspecified) | 64.6 | > 100 | 55 | > 100 | 74.3 | 75.4 | 69.4 | 54.5 | Dose-dependent effect | 44.8 | Activity (PC-12 [6]): Non-Toxic; inhibition (PC-12 [9]): Dose-dependent effect; Activity (PC-12 [1]): 118.8%; viability at 50 µM (SH-SY5Y [10]): 72.9%; Activity (PC-12 [2]): 131.54%; inhibition [5]: 26.6%; Activity (PC-12 [3]): 122.93%; viability at 50 µM (SH-SY5Y [14]): 55.6%; Activity (PC-12 [4]): 49.24% |
| COc1cc2c(cc1OC)C(=O)C(CC1CCN(Cc3ccccc3)CC1)C2 (stereo unspecified) [DONEPEZIL] | – | – | – | – | – | – | – | – | – | – | viability at 100 µM (SH-SY5Y [18]): 33%; viability at 100 µM (SH-SY5Y [19]): 39.9% |
| O=C(CCCCC1CCSS1)NCc1cn(CCCCCOc2ccc3cc(-c4ccc(Cl)c(Cl)c4)c(=O)oc3c2)nn1 (stereo unspecified) | 54.8 | > 100 | > 100 | 7.8 | 65.5 | 66.2 | 59.4 | 50.6 | Dose-dependent effect | 39.7 | – |
| CCOC(=O)c1cc2ccc(OCCCCCn3cc(CNC(=O)CCCCC4CCSS4)nn3)cc2oc1=O (stereo unspecified) | 36.4 | > 100 | 59.7 | > 100 | 39.5 | 40.7 | 38.3 | 35.1 | Dose-dependent effect | 34.4 | – |
| CCOC(=O)c1cc2ccc(OCCCn3cc(CNC(=O)CCCCC4CCSS4)nn3)cc2oc1=O (stereo unspecified) | 32.4 | > 100 | 55 | > 100 | 42.1 | 49.2 | 36.1 | 28.3 | Dose-dependent effect | 28 | – |
| O=C(CCCCC1CCSS1)NCc1cn(CCCCOc2ccc3cc(-c4ccc(Cl)cc4)c(=O)oc3c2)nn1 (stereo unspecified) | 52 | > 100 | > 100 | 52 | 68.4 | 74.9 | 61.8 | 46.2 | Dose-dependent effect | 38.8 | – |
